Test results from ChEMBL document CHEMBL3826882, “Discovery of 1-((2R,4aR,6R,7R,7aR)-2-Isopropoxy-2-oxidodihydro-4H,6H-spiro[furo[3,2-d][1,3,2]dioxaphosphinine-7,2'-oxetan]-6-yl)pyrimidine-2,4(1H,3H)-dione (JNJ-54257099), a 3'-5'-Cyclic Phosphate Ester Prodrug of 2'-Deoxy-2'-Spirooxetane Uridine Triphosphate Useful for HCV Inhibition” (J Med Chem, 2016).
Values belong to the compound of their own block, whether it stands above or below them.

Tests used:
Hepatocyte [1] = assay: Prodrug conversion in human primary hepatocytes assessed as 2'-deoxy-2'-spirooxetane uridine triphosphate level per million cells at 62.5 uM after 4 hrs using radiolabelled compound by LC-MS/MS analysis; type: ADME, cell-based
Outline: (§1)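 Study A: fresh primary hepatocyte cultures from mouse, rat, dog and human incubated with tritiated prodrug at 2 or 62.5 µM for 4 or 24 h. Triphosphate in cell lysates reported as pmol/million hepatocytes. Duplicate or single measurements.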

[2] = Stability in dog primary hepatocyte supernatant assessed as parent compound level at 2 uM after 4 to 24 hrs using radiolabeled compound by HPLC analysis; type: ADME, cell-based, Canis lupus familiaris; conditions: hepatocytes
Outline: (§2)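 Fresh primary hepatocyte cultures incubated with tritiated prodrug (5'-[3H]) at 2 and 62.5 µM for 4 and 24 h. Supernatants taken after protein precipitation and profiled by HPLC with radioactivity detection. Cell lysates profiled for metabolites by radio-LC. Cyclic monophosphate also measured by LC/MS/MS.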

Hepatocyte [3] = assay: Drug metabolism in human primary hepatocyte supernatant assessed as 1-[(4aR,6R,7R,7aR)-2-hydroxy-2-oxidodihydro-4H-spiro[furo[3,2-d][1,3,2]dioxaphosphinine-7,2'-oxetan]-6-yl]pyrimidine-2,4(1H,3H)-dione formation at 2 to 62.5 uM after 4 to 24 hrs using radiolabelled compound by HPLC analysis; type: ADME, cell-based; conditions: hepatocytes; outline: as §2
[4] = Prodrug conversion in dog primary hepatocytes assessed as 2'-deoxy-2'-spirooxetane uridine triphosphate level per million cells at 2 uM after 24 hrs using radiolabelled compound by LC-MS/MS analysis; type: ADME, cell-based, Canis lupus familiaris, Hepatocyte; outline: as §1
Hepatocyte [5] = assay: Drug metabolism in rat primary hepatocytes assessed as ((4R,5R,7R,8R)-5-(2,4-dioxo-3,4-dihydropyrimidin-1(2H)-yl)-8-hydroxy-1,6-dioxaspiro[3.4]octan-7-yl)methyl dihydrogen phosphate formation at 2 to 62.5 uM after 24 hrs using radiolabeled compound by LC-MS/MS analysis; type: ADME, cell-based; outline: as §2
Hepatocyte [6] = assay: Stability in mouse primary hepatocyte supernatant assessed as parent compound level at 2 uM after 4 to 24 hrs using radiolabeled compound by HPLC analysis; type: ADME, cell-based; conditions: hepatocytes
Hepatocyte [7] = assay: Drug metabolism in rat primary hepatocytes assessed as 1-[(4aR,6R,7R,7aR)-2-hydroxy-2-oxidodihydro-4H-spiro[furo[3,2-d][1,3,2]dioxaphosphinine-7,2'-oxetan]-6-yl]pyrimidine-2,4(1H,3H)-dione formation at 2 to 62.5 uM after 24 hrs using radiolabelled compound by LC-MS/MS analysis; type: ADME, cell-based; outline: as §2
[8] = Cmax in rat liver at 50 mg/kg, po; type: ADME, organism-based; design: dose 50 mg/kg, route oral
Liver [9] = assay: Tlast in mouse liver at 50 mg/kg, po; type: ADME, organism-based; conditions: in vivo
Outline: (§3)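 Single oral dose of 50 mg/kg formulated in 20% HP-β-cyclodextrin. Prodrug and its triphosphate were measured in plasma and liver (ng/mL or ng/g) over time, and Cmax, tmax, AUC, tlast and t1/2 were derived. For some analytes, data from two independent studies are reported.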

[10] = Stability in human HuH7 cells assessed as parent compound level at 100 uM incubated for 96 hrs by LC-MS analysis; type: ADME, cell-based; conditions: huh-7, 96 h
Outline: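 Huh-7 replicon-containing cells incubated 96h with prodrug at 100µM; cell lysates analysed by LC-MS for triphosphate and remaining unmetabolised prodrug.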

Hepatocyte [11] = assay: Prodrug conversion in human hepatocytes assessed as 2'-deoxy-2'-spirooxetane uridine triphosphate formation in presence of CYP3A4 inhibitor ritonavir by LC-MS/MS analysis; type: ADME, cell-based
[12] = Tmax in mouse liver at 50 mg/kg, po; type: ADME, organism-based; outline: as §3
Hepatocyte [13] = assay: Prodrug conversion in rat primary hepatocytes assessed as 2'-deoxy-2'-spirooxetane uridine triphosphate formation measured at 2 hrs by LC-MS/MS analysis; type: ADME, cell-based
Outline: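 Hepatocyte primary cultures followed over time for triphosphate formation in cell lysates: rat and mouse up to 24 h, human up to 96 h.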

Plasma = assay: Tlast in mouse plasma at 50 mg/kg, po; type: ADME, organism-based; conditions: in vivo; outline: as §3
Hepatitis C virus [14] = assay: Antiviral activity against HCV genotype 3a infected in homozygous cDNA-uPA chimeric SCID mouse bearing humanized hepatocytes assessed as reduction in HCV RNA level in serum administered through oral gavage twice daily daily for 7 days by RT-PCR method; type: functional, organism-based; conditions: Hepacivirus hominis, Hepatocyte
Outline: (§4)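 Male chimeric SCID cDNA-uPA+/+ mice with human hepatocyte liver (≥70% replacement by blood human albumin) and serum HCV RNA >1.0×10^6 copies/mL the week before dosing. Oral gavage for 7 days in 20% HP-β-CD, 50-200 mg/kg QD or BID. Serum sampled pre-dose on days 1, 2, 3, 5 and 7. Real-time PCR; mean change in log10 copies/mL, day 7 vs day 1 pre-dose.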

Liver [15] = assay: AUC (0 to infinity) in mouse liver at 50 mg/kg, po; type: ADME, organism-based; design: dose 50 mg/kg, route oral, time infinity; conditions: in vivo
Outline: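 Oral dose 50 mg/kg, formulated in 20% HP-β-cyclodextrin. Prodrug and triphosphate were measured in plasma and liver (ng/mL or ng/g). Parameters derived were Cmax, tmax, AUC0-last, AUC0-inf and t1/2. Some prodrug data come from two independent studies.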

Hepatocyte [16] = assay: Prodrug conversion in human hepatocytes assessed as 2'-deoxy-2'-spirooxetane uridine triphosphate formation in presence of CYP3A4 inhibitor ketoconazole by LC-MS/MS analysis; type: ADME, cell-based
Liver [17] = assay: Tlast in dog liver at 50 mg/kg, po; type: ADME, organism-based, Canis lupus familiaris; conditions: in vivo; outline: as §3
Liver [18] = assay: Tlast in rat liver at 50 mg/kg, po; type: ADME, organism-based; conditions: in vivo; outline: as §3
Liver [19] = assay: Tmax in rat liver assessed as 2'-deoxy-2'-spirooxetane uridine triphosphate at 50 mg/kg, po; type: ADME, organism-based; conditions: in vivo; outline: as §3
Hepatocyte [20] = assay: Drug metabolism in human hepatocytes assessed as ((4R,5R,7R,8R)-5-(2,4-dioxo-3,4-dihydropyrimidin-1(2H)-yl)-8-hydroxy-1,6-dioxaspiro[3.4]octan-7-yl)methyl dihydrogen phosphate formation in presence of PDE4 inhibitor rolipram by LC-MS/MS analysis; type: ADME, cell-based
Hepatocyte [21] = assay: Prodrug conversion in human cryopreserved hepatocytes assessed as 2'-deoxy-2'-spirooxetane uridine triphosphate level per million cells at 10 uM after 24 hrs by LC-MS/MS analysis; type: ADME, cell-based
Outline: (§5)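 Plated cryopreserved hepatocytes (study B) incubated with 10 µM unlabeled prodrug for 2, 8 or 24 h. Triphosphate measured in cell lysates and expressed as pmol/million hepatocytes. Quantification limit 2 ng/10^6 cells.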

[22] = Tmax in dog plasma at 50 mg/kg, po; type: ADME, organism-based, Canis lupus familiaris; outline: as §3
Hepatitis C virus [23] = assay: Antiviral activity against HCV genotype 1a infected in homozygous cDNA-uPA chimeric SCID mouse bearing humanized hepatocytes assessed as change in HCV RNA level in serum at 50 mg/kg, po bid administered through gavage for 7 days by RT-PCR method; type: functional, Hepacivirus hominis, subtype 1a, Hepatocyte; outline: as §4
Hepatocyte [24] = assay: Prodrug conversion in human hepatocytes assessed as 2'-deoxy-2'-spirooxetane uridine triphosphate formation in presence of pan-CYP inhibitor 1-ABT by LC-MS/MS analysis; type: ADME, cell-based
[25] = Half life in mouse plasma at 50 mg/kg, po; type: ADME, organism-based
Outline: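 Single oral dose of 50 mg/kg in 20% HP-β-cyclodextrin. Prodrug and triphosphate measured in plasma and liver over time (tlast 6–30 h). Half-life, Cmax, tmax and AUC0-last derived; liver/plasma ratio taken from AUC0-last. Prodrug data pooled from two independent studies.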

Hepatocyte [26] = assay: Prodrug conversion in mouse cryopreserved hepatocytes assessed as 2'-deoxy-2'-spirooxetane uridine triphosphate level per million cells at 10 uM after 8 hrs by LC-MS/MS analysis; type: ADME, cell-based; outline: as §5

- Drug metabolism (Hepatocyte [1]): 0.24 pmol
- Stability [2]: Stable
- Drug metabolism (Hepatocyte [3]): metabolite_detected
- Drug metabolism [4]: 0.007 pmol
- Drug metabolism (Hepatocyte [5]): metabolite_detected
- Stability (Hepatocyte [6]): Stable
- Drug metabolism (Hepatocyte [7]): metabolite_detected
SMILES: [3H]C1O[P@](=O)(OC(C)C)O[C@@H]2[C@@H]1O[C@@H](n1ccc(=O)[nH]c1=O)[C@@]21CCO1 (some centres not stated)

SMILES: CC(C)O[P@@]1(=O)OC[C@H]2O[C@@H](n3ccc(=O)[nH]c3=O)[C@@]3(CCO3)[C@@H]2O1
- Cmax [8]: 944 ng/g
- Tlast (Liver [9]): 6 h
- Stability [10]: Stable
- Drug metabolism (Hepatocyte [11]): metabolite_notdetected
- Tmax [12]: 1 h
- Drug metabolism (Hepatocyte [13]): metabolite_detected
- Tlast (Plasma): 24 h
- Activity (Hepatitis C virus [14]): Dose-dependent effect
- AUC (Liver [15]): 1706 ng·h/g
- Drug metabolism (Hepatocyte [16]): metabolite_notdetected
- Tlast (Liver [17]): 24 h
- Tlast (Liver [18]): 6 h
- Tmax (Liver [19]): 4 h
- Drug metabolism (Hepatocyte [20]): metabolite_detected
- Drug metabolism (Hepatocyte [21]): 0.151 pmol
- Tmax [22]: 1.5 h
- Activity (Hepatitis C virus [23]): -0.45
- Drug metabolism (Hepatocyte [24]): metabolite_notdetected
- half-life [25]: 4.4 h
- Drug metabolism (Hepatocyte [26]): 0.95 pmol
